Experimental data reported in PubChem BioAssay AID743247 (Broad Institute, 2014).
Where “and” joins values, the source holds several entries; their conditions need not be identical. Equal values may be shown once. Out of some 350,000 compounds screened, about 300 (0.086%) were called active. Many of the other results were omitted from the sample, so actives are more common in it than they were. Values without a mark were called inactive.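 Rule for the calls: active = mean inhibition across replicates of 30% or more, regardless of how many single replicates reach that level; inconclusive = mean under 30% yet at least half of replicates reach 30%; inactive = the rest.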

Experiment: blockers of fibronectin fibrillogenesis by fibroblasts – AH1F cells, Alexa488-fibronectin fluorescence, plate reader, primary screen (AID 743247);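 note: positive control wells lacked labelled fibronectin entirely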
Conditions: Alexa488-fibronectin deposition fluorescence, overnight, at 12.6 µM, hits give high values
Method in brief: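 material = AH1F fibroblast monolayer depositing Alexa488-labelled fibronectin into matrix | amount = 10000 AH1F cells/well | buffer or medium = DMEM plus 2% serum, read in PBS | incubation = 1 h cell adhesion before compound, then overnight fibronectin incubation | detection = fluorescence at 485 nm excitation, 525 nm emission | evaluation = percent inhibition as loss of matrix-bound fibronectin fluorescence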

SMILES | inhibition
CC(=O)N1[C@H](CO)[C@H](c2ccccc2)[C@H]1CN(C(=O)c1ccccc1F)C(C)C | -2.39%
CCC(=O)N(C)C[C@H]1Oc2ncc(-c3ccc(C#N)cc3)cc2C(=O)N([C@@H](C)CO)C[C@H]1C | -1.88%
O=C(CCN1CCN(C/C=C/c2ccccc2)CC1)Nc1ccccc1Cl | 15.1%
CCC(=O)Nc1ccc2c(c1)C(=O)N(C)C[C@H](OC)[C@@H](C)CN(Cc1nccs1)[C@H](C)CO2 | 8.21%
CCOC(=O)C1CCCN(Cc2nc(N)nc(Nc3ccc(C)cc3)n2)C1 (centres undefined) | -4.21%
COc1ccccc1S(=O)(=O)N1C[C@@H](O)COC[C@H]2O[C@H](CC(=O)O)CC[C@@H]21 | -7.66%
CC[C@H]1CC=CC[C@@H](C)Oc2ccccc2C(=O)N(C)[C@H](Cc2ccccc2)C(=O)N1 (mixture of isomers) | 0.881%
COc1ccc(S(=O)(=O)N2C[C@H](O)COC[C@@H]3O[C@H](CC(=O)NCCN4CCCCC4)CC[C@H]32)cc1 | 4.18%
C[C@@H]1CN([C@@H](C)CO)C(=O)c2c(c3ccccc3n2C)-c2ccccc2CO[C@H]1CN(C)C(=O)N[C@H](C)c1ccccc1 | -3.56%
CO[C@H]1CN(C)C(=O)c2ccc(NC(=O)Nc3ccccc3)cc2OC[C@@H](C)N(C(=O)CC2CC2)C[C@@H]1C | -8.75%
CN(C)CC(=O)N1CC2(C1)[C@H](c1ccccc1)[C@H](CO)N2C(=O)C1CC1 | -3.48%
Cc1cccc(NC(=O)c2nc(S(=O)(=O)Cc3ccccc3)ncc2Cl)c1 | 20.9%
C/C=C/c1ccc2c(c1)O[C@H](CN(C)C(=O)Nc1ccc(OC)cc1)[C@@H](C)CN([C@H](C)CO)S2(=O)=O | 9.72%
COc1ccc2c3c(n(C)c2c1)[C@@H](CO)N(Cc1ccncc1)CC31CN(C(=O)Nc2cccc(F)c2)C1 | -9.67%
CC(C)NC(=O)N(C)C[C@H]1Oc2ccc(N(C)C)cc2CC(=O)N(C)C[C@@H]1C | -2.09%
C[C@@H]1CCCCO[C@H](CN(C)C(=O)CCCN(C)C)[C@@H](C)CN([C@@H](C)CO)C(=O)c2cc(NC(=O)c3ccncc3)ccc2O1 | -3.34%
O=C(COC(=O)c1ccccc1)Nc1ccccc1Sc1ccccc1 | -7.06%
CC(C)NC(=O)N(C)C[C@H]1Oc2ccc(N)cc2C(=O)N(C)C[C@@H]1C | 0.428%
CCOC(=O)c1cnc(SCc2nc(N)nc(Nc3ccc(OC)cc3)n2)nc1N | 14.2% (active)
O=C1CCC(=O)N[C@H](c2ccccc2)C/C=C\CCN1 | -1.16%
O=C(C[C@H]1C[C@H]2c3cc(NC(=O)NC4CCCC4)ccc3O[C@H]2[C@@H](CO)O1)NCc1ccc(-c2ccccc2)cc1 | -25.6%
C[C@H]1CN([C@@H](C)CO)C(=O)c2c(c3ccccc3n2C)-c2ccccc2CO[C@@H]1CN(C)CC1CCCCC1 | -4.72%

SMILES | inhibition
CNC[C@@H]1Oc2ccc(N(C)C)cc2CC(=O)N(C)C[C@@H]1C | 2.18%
CCCNC(=O)C[C@H]1CC[C@@H]2[C@H](COc3ccc(NC(=O)c4ccc(OC)cc4)cc3C(=O)N2C)O1 | 10.3%
NC(=O)C1(Nc2ccccc2Cl)CCCC1 | -0.504%
CNC[C@H]1Oc2ccc(NC(=O)Nc3ccc(F)cc3)cc2C(=O)N([C@@H](C)CO)C[C@@H]1C | -0.84%
CC(=O)N1[C@H](CO)[C@@H](c2ccc(-c3ccc(F)cc3)cc2)[C@H]1CNC(=O)C1CC1 | -16%
CO[C@@H]1CN(C)C(=O)c2cc(NC(=O)C3CC3)ccc2OC[C@H](C)N(C(=O)CN(C)C)C[C@H]1C | -1.48%
COc1ccc2c3c(n(C)c2c1)[C@H](CO)N(Cc1ccc(F)cc1)CC31CCN(C)CC1 | 8.27%
O=C(Nc1ccc(C(F)(F)F)cc1)N1[C@@H]2CNC[C@H]1C2c1ccc(-c2ccncc2)cc1 (some centres undefined) | -4.68% and -6.18%
C[C@H]1CN(C)C(=O)c2cc(N(C)C)ccc2O[C@H]1CN(C)C(=O)OC(C)(C)C | -2.56%
O=C(Nc1nc(-c2ccncc2)cs1)C1COc2ccccc2O1 (centres undefined) | 30.8% (active)
CC(=O)NC[C@H]1[C@H](c2ccc(C3=CCCCC3)cc2)[C@@H](CO)N1C(=O)NC(C)C | -4.24%
NC(c1ccccc1)c1csc(NC(=O)Nc2cccc(C(F)(F)F)c2)n1 (centres undefined) | 0.914%
O=C(N[C@@H]1CC[C@H](CCn2cc(-c3ccccc3)nn2)O[C@H]1CO)c1cnccn1 | 15%
C[C@H]1CN([C@@H](C)CO)C(=O)c2cccc(NC(=O)CCCCCC(=O)Nc3ccccc3N)c2O[C@@H]1CN(C)C(=O)NC1CCCCC1 | 17%
C[C@@H]1CN([C@H](C)CO)C(=O)c2ccccc2-c2ccccc2CO[C@H]1CN(C)S(=O)(=O)c1ccsc1 | 1.86%
O=C(C1CCC1)N1CC2(C1)[C@H](c1ccccc1)[C@H](CO)N2Cc1nccs1 | 4.67%
CO[C@H]1CN(C)C(=O)c2cc(NC(=O)NC(C)C)ccc2OC[C@@H](C)NC[C@@H]1C | -16.2%
CC(C)NC(=O)Nc1cccc2c1O[C@@H](CN(C)C(=O)NC(C)C)[C@@H](C)CN(C)C2=O | 3.55%
O=C(C[C@H]1C=C[C@@H](NC(=O)c2ccc(F)cc2)[C@@H](CO)O1)NCCc1ccncc1 | 10.9%
COc1ccccc1NC(=O)N1[C@@H]2CNC[C@H]1C2c1ccc(-c2ccccc2C)cc1 (some centres undefined) | -3.3%
CCC(=O)N(C)C[C@H]1Oc2ncc(-c3ccc(C)cc3)cc2C(=O)N([C@@H](C)CO)C[C@@H]1C | -13%
CC(C)C#Cc1ccc2c(c1)O[C@@H](CN(C)C(=O)C1CCC1)[C@@H](C)CN([C@@H](C)CO)S2(=O)=O | -2.23%
